Results collected from several papers.
Lines come from different studies, so protocols differ.
Target: Protein-tyrosine kinase 2-beta (PTK2B, Homo sapiens, UniProt Q14289)

| Structure (SMILES) | test | conditions | measurement | value |
| --- | --- | --- | --- | --- |
| Cc1noc([C@H]2C[C@@H](c3ccc(C(F)(F)F)cc3)CN(C(=O)N3CCS(=O)(=O)C3)C2)n1 | cell-free assay, competition with immobilised ligand | 1 µM | remaining binding | 100% |
| Cc1ccc(C(=O)Nc2ccc(CN3CCN(C)CC3)c(C(F)(F)F)c2)cc1C#Cc1cnc2cccnn12 | enzyme activity, inhibitor | 23.5 nM | remaining activity | 45% |
| CCN(CC)CCNC(=O)c1c(C)[nH]c(/C=C2\C(=O)Nc3ccc(F)cc32)c1C | enzyme activity, inhibitor | 0.1 µM | remaining activity | 86% |
| COc1cc2ncnc(Nc3ccc(Oc4ccccc4)c(C)c3C)c2cc1OC | enzyme activity, inhibitor | 1 µM | inhibition | 1% |
| O=C1Nc2ccc(Cl)cc2C1=Cc1cc(Cl)c(O)c(Cl)c1 | cell-free assay | 0.5 µM | remaining signal | 96.7% |
| Cc1sc(C(=O)NC2COC2)cc1-n1cc(NC(=O)Nc2c(F)cccc2Cl)cn1 | enzyme activity, inhibitor | 10 µM | remaining activity | 104% |
| CC(C)(C)c1nc2c(s1)c1nc(N)ncc1c1ccc(NS(=O)(=O)c3c(F)cccc3F)c(F)c12 | enzyme activity, inhibitor, radiometric | 1 µM | remaining activity | 91% |
| CN1CC(Oc2cnc(C#N)cc2-c2ccn3nc(NC(=O)C4CC4)cc3c2)C1 | enzyme activity, inhibitor | 1 µM | inhibition | 6% |
| FC(F)(F)c1ccc2c(c1)nc(-c1cccnc1)n2C1CC1 | cell-free assay, competition with immobilised ligand | 1 µM | remaining binding | 100% |
| CCCOc1ccc(OC)c(F)c1C(=O)c1ccc(C(=O)N[C@@H]2CNC[C@H]2NC(=O)c2ccc3[nH]ncc3c2)cc1 | enzyme activity, inhibitor | 10 µM | remaining activity | 77% |
| CO[C@@H](C)c1c(Nc2ccc([C@H](N(C)C(=O)C3CCS(=O)(=O)CC3)C(F)(F)F)cc2)cnc2cc(Cl)nn12 | cell-free assay, competition with immobilised ligand | 1 µM | remaining binding | 83% |
| CNC(=O)c1cc(Oc2ccc(NC(=O)Nc3ccc(Cl)c(C(F)(F)F)c3)cc2)ccn1 | enzyme activity, inhibitor | 10 µM | inhibition | 28% |
| Cc1cc(NC(=O)c2cccc3cc(-c4cccc5[nH]nc(N)c45)ccc23)ccc1F | enzyme activity, inhibitor | 0.1 µM | activity vs control | 113% |
| COc1cc2c(Nc3ccc(Br)cc3F)ncnc2cc1OCC1CCN(C)CC1 | cell-free assay | 0.5 µM | remaining signal | 99.5% |
| Cc1cnc(NC2CCOCC2)nc1-n1cnc(C(=O)NC(CN)c2cc(F)cc(Cl)c2)c1 (stereo not shown) | enzyme activity, inhibitor, radiometric | 1 µM | remaining activity | 99% |
| Cc1ccc(Nc2nccc(N(C)c3ccc4c(C)n(C)nc4c3)n2)cc1S(N)(=O)=O | enzyme activity, inhibitor | 10 µM | inhibition | 81% |
| CCc1ccccc1C(=O)Nc1n[nH]c2c(C)c(F)c(C3C(C#N)=C(C)N(C)C(C)=C3C#N)cc12 | cell-free assay, competition with immobilised ligand | 1 µM | remaining binding | 92% |
| Nc1nc(Nc2ccc(S(N)(=O)=O)cc2)nn1C(=O)c1c(F)cccc1F | cell-free assay | 0.5 µM | remaining signal | 79.7% |
| C[C@H](c1ccc(F)cc1)N(Cc1cccc(C(=O)O)c1)C(=O)c1cnc2ccccc2c1 | cell-free assay, competition with immobilised ligand | 1 µM | remaining binding | 100% |
| Cc1[nH]c(/C=C2\C(=O)Nc3ccc(F)cc32)c(C)c1C(=O)N[C@H]1CCN(C(=O)N(C)C)C1 | enzyme activity, inhibitor | 1 µM | remaining activity | 75% |
| O=C(N1CCS(=O)(=O)CC1)N1C[C@H](c2ccc(OC(F)(F)F)cc2)C[C@H](c2nc(C3CC3)no2)C1 | cell-free assay, competition with immobilised ligand | 1 µM | remaining binding | 99% |
| CCCS(=O)(=O)Nc1ccc(F)c(C(=O)c2c[nH]c3ncc(-c4ccc(Cl)cc4)cc23)c1F | enzyme activity, inhibitor | 1 µM | inhibition | < 10% |
| CC/C(=N\NC(=O)NCc1cccc(O)c1)c1ccc(O)c(C)c1O | enzyme activity, inhibitor | 0.1 µM | inhibition | -0.1% |
| CN([C@@H]1CCc2c(CC(=O)O)c3cc(S(C)(=O)=O)ccc3n2C1)S(=O)(=O)c1ccc(F)cc1 | cell-free assay, competition with immobilised ligand | 1 µM | remaining binding | 100% |
| COc1cc(Cl)c(C(=O)N[C@@H](CN[C@H]2CC[C@@H](N)CC2)Cc2ccc(C#N)cc2)cc1-c1ccc(CN[C@H](C)c2ccc(C)cc2)o1 | enzyme activity, inhibitor | 1 µM | remaining activity | 101% |
| CCN(CC)CCNC(=O)c1c(C)[nH]c(/C=C2\C(=O)Nc3ccc(F)cc32)c1C | enzyme activity, inhibitor | 10 µM | inhibition | 97% |
| CNC(=O)c1ccc(Nc2ncc(C(F)(F)F)c(NCc3nccnc3N(C)S(C)(=O)=O)n2)cc1 | binding, competition with immobilised ligand | 1 µM | remaining binding | 8.3% |
| COc1cc2c(N3CCN(C(=O)Nc4ccc(OC(C)C)cc4)CC3)ncnc2cc1OCCCN1CCCCC1 | cell-free assay | 0.5 µM | remaining signal | 99.3% |
